# Calls of active or inactive are those of the source. The calls are words filed in the database; no cut-off is given here.
# Tests used:
# Allium cepa [1] = experiment: Inhibition of germination of Allium cepa cv. Valenciana (onion) at 0.1 mM or 1 mM after 5 days relative to untreated control; format: functional
# Triticum aestivum [2] = experiment: Inhibition of root length of Triticum aestivum cv. Cortex (wheat) at 0.1 mM or 1 mM after 5 days relative to untreated control; format: functional
# In short: (§1)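 Wheat: 10 seeds per dish on filter paper with 5 mL test solution, 5 days in the dark at 25 °C, 10 replicates per concentration. Stock test solutions were 10^-3 or 10^-4 M in 10 mM MES, with lower levels made by dilution, all at pH 6.0. Parallel controls were run. Output is % difference from control.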
# Triticum aestivum [3] = experiment: Inhibition of hypocotyl length of Triticum aestivum cv. Cortex (wheat) at 0.1 mM or 1 mM after 5 days relative to untreated control; format: functional; in short: as §1
# Triticum aestivum [4] = experiment: Inhibition of germination of Triticum aestivum cv. Cortex (wheat) at 0.1 mM or 1 mM after 5 days relative to untreated control; format: functional; in short: as §1
# Solanum lycopersicum [5] = experiment: Inhibition of hypocotyl length of Solanum lycopersicum cv. Tres Cantos (tomato) at 0.1 mM or 1 mM after 5 days relative to untreated control; format: functional
# In short: (§2)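 Lettuce and tomato seeds, 25 per dish on filter paper, received 5 mL test solution. Incubation was 5 days in the dark at 25 °C, with four replicates per concentration. Solutions were made at 10^-3 or 10^-4 M in 10 mM MES, diluted serially, and adjusted to pH 6.0. Parallel controls were run. Results are % difference from control.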
# Solanum lycopersicum [6] = experiment: Inhibition of root length of Solanum lycopersicum cv. Tres Cantos (tomato) at 0.1 mM or 1 mM after 5 days relative to untreated control; format: functional; in short: as §2
# Lepidium sativum [7] = experiment: Inhibition of hypocotyl length of Lepidium sativum at 0.1 mM or 1 mM after 5 days relative to untreated control; format: functional
# Allium cepa [8] = experiment: Inhibition of root length of Allium cepa cv. Valenciana (onion) at 0.1 mM or 1 mM after 5 days relative to untreated control; format: functional
# Triticum aestivum [9] = experiment: Stimulation of hypocotyl length of Triticum aestivum cv. Cortex (wheat) at 0.1 mM or 1 mM after 5 days relative to untreated control; format: functional; in short: as §1
# Allium cepa [10] = experiment: Stimulation of germination of Allium cepa cv. Valenciana (onion) at 0.1 mM or 1 mM after 5 days relative to untreated control; format: functional
# Triticum aestivum [11] = experiment: Stimulation of root length of Triticum aestivum cv. Cortex (wheat) at 0.1 mM or 1 mM after 5 days relative to untreated control; format: functional; in short: as §1
# Solanum lycopersicum [12] = experiment: Inhibition of germination of Solanum lycopersicum cv. Tres Cantos (tomato) at 0.1 mM or 1 mM after 5 days relative to untreated control; format: functional; in short: as §2
# Lactuca sativa [13] = experiment: Inhibition of hypocotyl length of Lactuca sativa cv. Roman (lettuce) at 0.1 mM or 1 mM after 5 days relative to untreated control; format: functional; in short: as §2
# Lactuca sativa [14] = experiment: Inhibition of root length of Lactuca sativa cv. Roman (lettuce) at 0.1 mM or 1 mM after 5 days relative to untreated control; format: functional; in short: as §2
# Lactuca sativa [15] = experiment: Inhibition of germination of Lactuca sativa cv. Roman (lettuce) at 0.1 mM or 1 mM after 5 days relative to untreated control; format: functional; in short: as §2
# Triticum aestivum [16] = experiment: Stimulation of germination of Triticum aestivum cv. Cortex (wheat) at 0.1 mM or 1 mM after 5 days relative to untreated control; format: functional; in short: as §1
# Solanum lycopersicum [17] = experiment: Stimulation of hypocotyl length of Solanum lycopersicum cv. Tres Cantos (tomato) at 0.1 mM or 1 mM after 5 days relative to untreated control; format: functional; in short: as §2
# Solanum lycopersicum [18] = experiment: Stimulation of root length of Solanum lycopersicum cv. Tres Cantos (tomato) at 0.1 mM or 1 mM after 5 days relative to untreated control; format: functional; in short: as §2
# Solanum lycopersicum [19] = experiment: Stimulation of germination of Solanum lycopersicum cv. Tres Cantos (tomato) at 0.1 mM or 1 mM after 5 days relative to untreated control; format: functional; in short: as §2
# Lepidium sativum [20] = experiment: Stimulation of hypocotyl length of Lepidium sativum at 0.1 mM or 1 mM after 5 days relative to untreated control; format: functional
# Lepidium sativum [21] = experiment: Stimulation of root length of Lepidium sativum at 0.1 mM or 1 mM after 5 days relative to untreated control; format: functional
# Lactuca sativa [22] = experiment: Stimulation of root length of Lactuca sativa cv. Roman (lettuce) at 0.1 mM or 1 mM after 5 days relative to untreated control; format: functional; in short: as §2
# Lactuca sativa [23] = experiment: Stimulation of hypocotyl length of Lactuca sativa cv. Roman (lettuce) at 0.1 mM or 1 mM after 5 days relative to untreated control; format: functional; in short: as §2
# Lactuca sativa [24] = experiment: Stimulation of germination of Lactuca sativa cv. Roman (lettuce) at 0.1 mM or 1 mM after 5 days relative to untreated control; format: functional; in short: as §2
# Lepidium sativum [25] = experiment: Inhibition of root length of Lepidium sativum at 0.1 mM or 1 mM after 4 days relative to untreated control
# Lepidium sativum [26] = experiment: Inhibition of germination of Lepidium sativum at 0.1 mM or 1 mM after 4 days relative to untreated control
# Allium cepa [27] = experiment: Stimulation of root length of Allium cepa cv. Valenciana (onion) at 0.1 mM or 1 mM after 7 days relative to untreated control
# Allium cepa [28] = experiment: Inhibition of hypocotyl length of Allium cepa cv. Valenciana (onion) at 0.1 mM or 1 mM after 7 days relative to untreated control
# Allium cepa [29] = experiment: Stimulation of hypocotyl length of Allium cepa cv. Valenciana (onion) at 0.1 mM or 1 mM after 7 days relative to untreated control
compound,measurement,setting,value
C=C1CC[C@H]2C(=C)CC[C@@H](C(=C)CO)[C@H](O)[C@@H]12,inhibition,Allium cepa [1],inactive
same,inhibition (INH),Triticum aestivum [2],20%
same,inhibition (INH),Triticum aestivum [3],<20%
same,inhibition,Triticum aestivum [4],inactive
same,inhibition,Solanum lycopersicum [5],inactive
same,inhibition (INH),Solanum lycopersicum [6],<20%
same,inhibition,Lepidium sativum [7],inactive
same,inhibition,Allium cepa [8],inactive
same,Activity,Triticum aestivum [9],<20%
same,Activity,Allium cepa [10],inactive
same,Activity,Triticum aestivum [11],20%
same,inhibition (INH),Solanum lycopersicum [12],20%
same,inhibition (INH),Lactuca sativa [13],<20%
same,inhibition,Lactuca sativa [14],inactive
same,inhibition,Lactuca sativa [15],inactive
same,Activity,Triticum aestivum [16],inactive
same,Activity,Solanum lycopersicum [17],inactive
same,Activity,Solanum lycopersicum [18],<20%
same,Activity,Solanum lycopersicum [19],20%
same,Activity,Lepidium sativum [20],inactive
same,Activity,Lepidium sativum [21],inactive
same,Activity,Lactuca sativa [22],inactive
same,Activity,Lactuca sativa [23],<20%
same,Activity,Lactuca sativa [24],inactive
same,inhibition,Lepidium sativum [25],inactive
same,Activity,Lepidium sativum [26],inactive
same,inhibition,Lepidium sativum [26],inactive
same,Activity,Allium cepa [27],inactive
same,inhibition,Allium cepa [28],inactive
same,Activity,Allium cepa [29],inactive

# Reference: ChEMBL document CHEMBL3045304, “Sesquiterpene lactones with potential use as natural herbicide models. 2. guaianolides” (2000)
